Experimental data as given in ChEMBL document CHEMBL4342521 (J Med Chem, 2020).
The source made the active and inactive calls. The rule behind the calls is not given here.

Experiments:
[1] = test system: M14; assay: Antiproliferative activity against human M14 cells assessed as reduction in cell viability after 48 hrs by CellTiter-Blue assay; assay type: functional; details: M14, 48 h, read-out: LC50 (the source's name)
Procedure, shortened: (§1)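 Cells grown in RPMI1640 with 10% FBS at 37 °C, 5% CO₂. 5,000–10,000 cells/well were pre-incubated overnight, and a time-zero CellTiter-Blue read was taken. Six 10-fold dilutions (top final 10 μM) were applied for 48 h, followed by 0.125 mg/mL CellTiter-Blue for 2–4 h. Resorufin fluorescence was read at ex 560/em 590 nm. […] Triplicates.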

[2] = Half life in CD1 mouse at 5 mg/kg, iv after 24 hrs by LC-MS/MS analysis; assay type: ADME, organism-based; details: in vivo
Procedure, shortened: (§2)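 Male CD-1 mice, fasted overnight, 3 per route; compound in PBS with 5% DMSO, iv bolus 5 mg/kg or oral gavage 20 mg/kg. Blood sampled at 5, 15, 30 min and 1–24 h. Plasma protein-precipitated with acetonitrile plus internal standard, quantified by LC-MS/MS (MRM). AUC by linear trapezoidal method; parameters by non-compartmental analysis.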

[3] = test system: U-251; assay: Antiproliferative activity against human U251 cells assessed as reduction in cell viability after 48 hrs by CellTiter-Blue assay; assay type: functional; details: U-251, 48 h, read-out: LC50 (the source's name)
Procedure, shortened: (§3)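 NCI-60 panel lines grown in RPMI1640 with 10% FBS at 37 °C, 5% CO₂. Seeded at 5,000–10,000 cells/well and pre-incubated overnight. Exposed for 48 h to six 10-fold dilutions (top final 10 μM), with a time-zero plate read at dosing. CellTiter-Blue (0.125 mg/mL) for 2–4 h, fluorescence 560/590 nm, triplicate curves.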

[4] = test system: RPMI-8226; assay: Antiproliferative activity against human RPMI8226 cells assessed as reduction in cell viability after 48 hrs by CellTiter-Blue assay; assay type: functional; details: RPMI-8226, 48 h, read-out: LC50 (the source's name); procedure, shortened: as §1
[5] = test system: UACC-62; assay: Antiproliferative activity against human UACC62 cells assessed as reduction in cell viability after 48 hrs by CellTiter-Blue assay; assay type: functional; details: UACC-62, 48 h, read-out: LC50 (the source's name); procedure, shortened: as §3
[6] = test system: SF-295; assay: Antiproliferative activity against human SF295 cells assessed as reduction in cell viability after 48 hrs by CellTiter-Blue assay; assay type: functional; details: SF-295, 48 h, read-out: LC50 (the source's name); procedure, shortened: as §1
[7] = test system: U-937; assay: Antiproliferative activity agaisnt p53 null human U937 cells at 10 uM after 48 hrs by CellTiter-blue assay; assay type: functional, cell-based
[8] = Cmax in CD1 mouse at 20 mg/kg, po via gavage after 24 hrs by LC-MS/MS analysis; assay type: ADME, organism-based; parameters: dose 20 mg/kg, route oral; details: in vivo; procedure, shortened: as §2
[9] = test system: OVCAR-5; assay: Antiproliferative activity against human OVCAR5 cells assessed as reduction in cell viability after 48 hrs by CellTiter-Blue assay; assay type: functional; details: OVCAR-5, 48 h, read-out: LC50 (the source's name); procedure, shortened: as §1
[10] = test system: MV4-11; assay: Down regulation of MDM2 expression in human MV4-11 cells harboring wild type p53/FLT3-ITD mutant at 50 to 200 nM after 24 hrs by Western blot analysis; assay type: functional, cell-based
Procedure, shortened: (§4)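 Cells (1,500,000 per well) grown 12 h, then drug-treated as specified. Lysed in RIPA buffer, sonicated, centrifuged, protein normalized by BCA. Run on 4–12% Bis-Tris gels in MES, transferred, probed overnight at 4 °C with primary antibodies at 1/1000. Actin served as reference for LC3-II quantitation.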

[11] = test system: EKVX; assay: Antiproliferative activity against human EKVX cells assessed as reduction in cell viability after 48 hrs by CellTiter-Blue assay; assay type: functional; details: read-out: LC50 (the source's name); procedure, shortened: as §1
[12] = test system: SK-MEL-5; assay: Antiproliferative activity against human SK-MEL-5 cells assessed as reduction in cell viability after 48 hrs by CellTiter-Blue assay; assay type: functional; details: SK-MEL-5, 48 h, read-out: LC50 (the source's name); procedure, shortened: as §1
[13] = test system: SF-268; assay: Antiproliferative activity against human SF268 cells assessed as reduction in cell viability after 48 hrs by CellTiter-Blue assay; assay type: functional; details: SF-268, 48 h, read-out: LC50 (the source's name); procedure, shortened: as §1
[14] = test system: SR; assay: Induction of apoptosis in human SR cells harboring wild type p53 assessed as pro-caspase 3 cleavage at 50 to 200 nM after 24 hrs by Western blot anlaysis; assay type: functional, cell-based; procedure, shortened: as §4
[15] = test system: NCI-H522; assay: Antiproliferative activity against human NCI-H522 cells assessed as reduction in cell viability after 48 hrs by CellTiter-Blue assay; assay type: functional; details: NCI-H522, 48 h, read-out: LC50 (the source's name); procedure, shortened: as §1
[16] = test system: OVCAR-3; assay: Antiproliferative activity against human OVCAR3 cells assessed as reduction in cell viability after 48 hrs by CellTiter-Blue assay; assay type: functional; details: OVCAR-3, 48 h, read-out: LC50 (the source's name); procedure, shortened: as §1
[17] = test system: HL-60(TB); assay: Antiproliferative activity against human HL-60(TB) cells assessed as reduction in cell viability after 48 hrs by CellTiter-Blue assay; assay type: functional; details: HL-60, 48 h, read-out: LC50 (the source's name); procedure, shortened: as §1
[18] = test system: HOP-92; assay: Antiproliferative activity against human HOP92 cells assessed as reduction in cell viability after 48 hrs by CellTiter-Blue assay; assay type: functional; details: HOP-92, 48 h, read-out: LC50 (the source's name); procedure, shortened: as §1
[19] = Oral bioavailability in CD1 mouse at 20 mg/kg dosed via gavage after 24 hrs by LC-MS/MS analysis; assay type: ADME, organism-based; details: in vivo
Procedure, shortened: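 Male CD-1 mice (n = 3) were fasted overnight and given compound in PBS with 5% DMSO, 5 mg/kg iv bolus or 20 mg/kg by gavage. Blood was sampled from 5 min to 24 h. Plasma was protein-precipitated with acetonitrile containing internal standard and quantified by LC-MS/MS (MRM). AUC was calculated by the linear trapezoidal method and parameters by non-compartmental analysis.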

[20] = test system: HCT-15; assay: Antiproliferative activity against human HCT15 cells assessed as reduction in cell viability after 48 hrs by CellTiter-Blue assay; assay type: functional; details: HCT-15, 48 h, read-out: LC50 (the source's name); procedure, shortened: as §1
[21] = test system: SR; assay: Antiproliferative activity against human SR cells assessed as reduction in cell viability after 48 hrs by CellTiter-Blue assay; assay type: functional; details: read-out: LC50 (the source's name); procedure, shortened: as §3
[22] = test system: MV4-11; assay: Inhibition of MDM2 degradation in human MV4-11 cells harboring wild type p53/FLT3-ITD mutant at 100 nM after 12 hrs in presence of MDM2 inhibitor RG7388 by Western blot analysis relative to control; assay type: functional; details: MV4-11, 12 h; procedure, shortened: as §4
[23] = test system: SK-MEL-28; assay: Antiproliferative activity against human SK-MEL-28 cells assessed as reduction in cell viability after 48 hrs by CellTiter-Blue assay; assay type: functional; details: SK-MEL-28, 48 h, read-out: LC50 (the source's name); procedure, shortened: as §1
[24] = test system: A549; assay: Antiproliferative activity against human A549 cells assessed as reduction in cell viability after 48 hrs by CellTiter-Blue assay; assay type: functional; details: A549, 48 h, read-out: LC50 (the source's name); procedure, shortened: as §1
[25] = test system: MV4-11; assay: Inhibition of ERK phosphorylation in human MV4-11 cells harboring wild type p53/FLT3-ITD mutant at 50 to 200 nM after 24 hrs by Western blot analysis; assay type: cell-based; procedure, shortened: as §4
[26] = test system: OVCAR-4; assay: Antiproliferative activity against human OVCAR4 cells assessed as reduction in cell viability after 48 hrs by CellTiter-Blue assay; assay type: functional; details: OVCAR-4, 48 h, read-out: LC50 (the source's name); procedure, shortened: as §1

Work on CCCNNC(=O)/C=C/c1ccc(CNCCc2c(C)[nH]c3ccccc23)cc1.O=C(O)C(F)(F)F yielded a CC50 [1] greater than 10 µM, a t1/2 [2] of 15.2 h and a CC50 [3] of 4.28 µM. It also gave a CC50 [4] greater than 10 µM, a CC50 [5] of 0.589 µM and a CC50 [6] greater than 10 µM. The Activity [7] was “Active”, the Cmax [8] was 45.1 ng/mL and the CC50 [9] was greater than 10 µM. The Activity [10] was “Active”, the CC50 [11] was greater than 10 µM and the CC50 [12] was greater than 10 µM. For the same molecule, the CC50 [13] was greater than 10 µM, the Activity [14] was “inactive” and the CC50 [15] was greater than 10 µM. The CC50 [16] was greater than 10 µM, the CC50 [17] was greater than 10 µM and the CC50 [18] was greater than 10 µM. For the same molecule, the F [19] was 19.8%, the CC50 [20] was greater than 10 µM and the CC50 [21] was greater than 10 µM. The inhibition at 0.1 µM [22] was 100%, the CC50 [23] was 0.893 µM and the CC50 [24] was greater than 10 µM. The inhibition [25] was “Active” and the CC50 [26] was greater than 10 µM.
